Assay results from ChEMBL document CHEMBL1134576, “Discovery of potent antagonists of leukocyte function-associated antigen-1/intercellular adhesion molecule-1 interaction. 3. Amide (C-ring) structure-activity relationship and improvement of overall properties of arylthio cinnamides” (J Med Chem, 2001).
≈ marks a conversion by molar mass, not a printed value. Where “and” joins values, the source holds several entries; their conditions need not be identical. Identical values can stand only once.

Columns and labels:
[1] = Oral bioavailability in rat; format: ADME, organism-based; conditions: in vivo
How it was run: (§1)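 Rats (n = 4/group) received 5 mg/kg either iv as a slow jugular bolus or po by gavage. The terminal-phase rate constant gave t1/2 and AUC extrapolated to infinity. F compares oral with iv AUC.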

[2] = Mean residence time after po dose in rat; format: ADME, organism-based; conditions: in vivo; how it was run: as §1
[3] = Half life period after iv dose in rat; format: ADME, organism-based; conditions: in vivo; how it was run: as §1
[4] = tested on: Rattus norvegicus; assay: Cmax value after po dose in rat; format: ADME, organism-based; design: route oral; conditions: in vivo; how it was run: as §1
[5] = tested on: JY; assay: Inhibition of JY8 cell adhesion process (The assay was run with 1% fetal bovine serum); format: functional, cell-based; conditions: Homo sapiens, JY-8
How it was run: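 JY-8 cells […] in the presence of 1% fetal bovine serum. Six concentrations from 6.4 × 10^-9 to 2 × 10^-5 were run in duplicate. IC50 is the mean of repeat measurements, with the range given.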

[6] = molecular target: Intercellular adhesion molecule (ICAM-1), Integrin alpha-L/beta-2 (Homo sapiens, UniProt P05107+P20701); assay: Ability to antagonise the Leukocyte function-associated Antigen-1/ Intracellular Adhesion molecule-1 interaction (LFA-1/ICAM-1); format: functional
Sequence of Intercellular adhesion molecule (ICAM-1), Integrin alpha-L/beta-2 (P20701 whole entry): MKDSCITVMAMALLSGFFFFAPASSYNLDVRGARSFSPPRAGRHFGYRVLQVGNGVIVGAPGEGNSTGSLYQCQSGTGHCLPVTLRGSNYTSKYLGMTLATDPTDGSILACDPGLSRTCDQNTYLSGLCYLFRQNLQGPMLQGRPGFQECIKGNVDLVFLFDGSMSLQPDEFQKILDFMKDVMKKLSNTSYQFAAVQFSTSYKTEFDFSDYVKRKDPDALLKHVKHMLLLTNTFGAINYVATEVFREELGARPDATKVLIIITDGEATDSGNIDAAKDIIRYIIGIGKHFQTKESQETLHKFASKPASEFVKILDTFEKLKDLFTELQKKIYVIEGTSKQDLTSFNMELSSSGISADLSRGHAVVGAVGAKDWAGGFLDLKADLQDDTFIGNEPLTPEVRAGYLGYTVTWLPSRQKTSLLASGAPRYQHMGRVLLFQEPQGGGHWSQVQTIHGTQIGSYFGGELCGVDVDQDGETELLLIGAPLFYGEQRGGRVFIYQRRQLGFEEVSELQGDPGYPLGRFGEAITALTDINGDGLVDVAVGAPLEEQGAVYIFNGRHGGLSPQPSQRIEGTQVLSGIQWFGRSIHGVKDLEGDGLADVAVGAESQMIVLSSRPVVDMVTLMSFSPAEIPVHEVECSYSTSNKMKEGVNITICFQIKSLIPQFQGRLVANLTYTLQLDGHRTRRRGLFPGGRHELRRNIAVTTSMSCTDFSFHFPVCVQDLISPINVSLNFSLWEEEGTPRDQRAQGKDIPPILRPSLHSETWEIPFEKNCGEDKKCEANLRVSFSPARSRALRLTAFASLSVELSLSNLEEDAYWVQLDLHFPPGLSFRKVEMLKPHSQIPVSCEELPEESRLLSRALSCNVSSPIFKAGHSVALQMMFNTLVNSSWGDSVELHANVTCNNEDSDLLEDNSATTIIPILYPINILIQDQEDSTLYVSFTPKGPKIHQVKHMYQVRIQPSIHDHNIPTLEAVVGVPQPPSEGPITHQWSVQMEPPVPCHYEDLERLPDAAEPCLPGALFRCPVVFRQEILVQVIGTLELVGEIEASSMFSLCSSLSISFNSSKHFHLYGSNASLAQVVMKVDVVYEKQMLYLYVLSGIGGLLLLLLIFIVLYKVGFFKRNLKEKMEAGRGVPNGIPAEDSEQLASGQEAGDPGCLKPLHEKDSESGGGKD
Sequence of Intercellular adhesion molecule (ICAM-1), Integrin alpha-L/beta-2 (P05362 whole entry, further chain): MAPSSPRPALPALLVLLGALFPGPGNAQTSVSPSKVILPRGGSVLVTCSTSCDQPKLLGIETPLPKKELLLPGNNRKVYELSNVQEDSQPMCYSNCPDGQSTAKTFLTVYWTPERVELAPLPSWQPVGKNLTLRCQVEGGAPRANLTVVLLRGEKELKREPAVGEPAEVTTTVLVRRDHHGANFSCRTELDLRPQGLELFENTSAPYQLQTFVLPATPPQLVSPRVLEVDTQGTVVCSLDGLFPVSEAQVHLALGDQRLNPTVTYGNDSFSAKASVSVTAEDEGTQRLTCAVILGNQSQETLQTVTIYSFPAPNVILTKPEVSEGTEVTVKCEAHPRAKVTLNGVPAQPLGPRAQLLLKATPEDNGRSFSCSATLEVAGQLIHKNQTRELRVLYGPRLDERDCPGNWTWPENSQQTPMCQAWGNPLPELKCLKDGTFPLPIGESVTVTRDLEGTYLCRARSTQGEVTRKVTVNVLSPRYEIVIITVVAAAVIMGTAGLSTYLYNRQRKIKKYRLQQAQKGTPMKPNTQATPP
Sequence of Intercellular adhesion molecule (ICAM-1), Integrin alpha-L/beta-2 (P05107 whole entry): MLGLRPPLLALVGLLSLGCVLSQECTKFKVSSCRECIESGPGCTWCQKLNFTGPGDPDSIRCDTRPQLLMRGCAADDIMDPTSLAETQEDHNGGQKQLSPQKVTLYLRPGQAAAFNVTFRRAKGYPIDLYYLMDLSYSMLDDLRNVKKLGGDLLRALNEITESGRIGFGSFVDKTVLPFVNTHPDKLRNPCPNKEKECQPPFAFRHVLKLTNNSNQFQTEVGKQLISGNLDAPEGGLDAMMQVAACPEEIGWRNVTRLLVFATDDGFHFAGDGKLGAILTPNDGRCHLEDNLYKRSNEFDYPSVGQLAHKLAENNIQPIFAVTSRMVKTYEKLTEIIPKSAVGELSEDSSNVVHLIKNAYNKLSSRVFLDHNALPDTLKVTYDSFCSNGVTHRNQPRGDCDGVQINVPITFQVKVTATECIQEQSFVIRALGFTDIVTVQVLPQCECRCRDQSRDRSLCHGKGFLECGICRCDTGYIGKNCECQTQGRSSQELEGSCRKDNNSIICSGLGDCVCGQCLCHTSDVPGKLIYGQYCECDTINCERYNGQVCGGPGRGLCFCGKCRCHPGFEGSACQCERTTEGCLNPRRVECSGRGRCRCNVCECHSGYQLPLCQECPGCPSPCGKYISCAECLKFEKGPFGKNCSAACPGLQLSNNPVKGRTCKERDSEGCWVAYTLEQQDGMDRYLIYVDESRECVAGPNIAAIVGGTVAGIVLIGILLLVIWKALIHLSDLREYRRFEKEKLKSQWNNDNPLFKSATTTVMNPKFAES

[7] = Clearance after iv dose in rat; conditions: in vivo
[8] = tested on: Rattus norvegicus; assay: Half life period after intravenous dose in rat; format: ADME, organism-based; conditions: in vivo; how it was run: as §1
[9] = tested on: Rattus norvegicus; assay: heart rate in a rat model of ischemia immediately prior to the occlusion at 50 mg/kg dose; format: functional
[10] = tested on: Rattus norvegicus; assay: heart rate in a rat model of reperfusion after 5 min at 50 mg/kg dose; format: functional
[11] = tested on: Rattus norvegicus; assay: heart rate in a rat model of reperfusion after 60 min at 50 mg/kg dose; format: functional
[12] = tested on: Rattus norvegicus; assay: heart rate pressure in a rat model of reperfusion after 120 min at 3 mg/kg dose; format: functional
[13] = tested on: Rattus norvegicus; assay: heart rate pressure in a rat model of reperfusion after 180 min at 3 mg/kg dose; format: functional
[14] = tested on: Rattus norvegicus; assay: heart rate pressure in a rat model of reperfusion after 5 min at 3 mg/kg dose; format: functional
[15] = tested on: Rattus norvegicus; assay: heart rate pressure in a rat model of reperfusion after 60 min at 3 mg/kg dose; format: functional
[16] = tested on: Rattus norvegicus; assay: heart rate in a rat model of ischemia after 15 min at 3 mg/kg dose; format: functional
[17] = tested on: Rattus norvegicus; assay: heart rate in a rat model of ischemia after 15 min at 50 mg/kg dose; format: functional
[18] = tested on: Rattus norvegicus; assay: heart rate in a rat model of ischemia immediately prior to the occlusion at 3 mg/kg dose; format: functional
[19] = tested on: Rattus norvegicus; assay: mean arterial pressure in a rat model of ischemia after 15 min at 3 mg/kg dose; format: functional, Artery
[20] = tested on: Rattus norvegicus; assay: mean arterial pressure in a rat model of ischemia after 15 min at 50 mg/kg dose; format: functional, Artery
[21] = tested on: Rattus norvegicus; assay: mean arterial pressure in a rat model of ischemia immediately prior to the occlusion at 3 mg/kg dose; format: functional, Artery
[22] = tested on: Rattus norvegicus; assay: mean arterial pressure in a rat model of ischemia immediately prior to the occlusion at 50 mg/kg dose; format: functional, Artery
[23] = tested on: Rattus norvegicus; assay: mean arterial pressure in a rat model of reperfusion after 120 min at 3 mg/kg dose; format: functional, Artery
[24] = tested on: Rattus norvegicus; assay: mean arterial pressure in a rat model of reperfusion after 120 min at 50 mg/kg dose; format: functional, Artery
[25] = tested on: Rattus norvegicus; assay: mean arterial pressure in a rat model of reperfusion after 180 min at 3 mg/kg dose; format: functional, Artery
[26] = tested on: Rattus norvegicus; assay: mean arterial pressure in a rat model of reperfusion after 180 min at 50 mg/kg dose; format: functional, Artery
[27] = tested on: Rattus norvegicus; assay: mean arterial pressure in a rat model of reperfusion after 5 min at 3 mg/kg dose; format: functional, Artery
[28] = tested on: Rattus norvegicus; assay: mean arterial pressure in a rat model of reperfusion after 5 min at 50 mg/kg dose; format: functional, Artery
[29] = tested on: Rattus norvegicus; assay: mean arterial pressure in a rat model of reperfusion after 60 min at 3 mg/kg dose; format: functional, Artery
[30] = tested on: Rattus norvegicus; assay: mean arterial pressure in a rat model of reperfusion after 60 min at 50 mg/kg dose; format: functional, Artery
[31] = tested on: Rattus norvegicus; assay: rate pressure product in a rat model of ischemia immediately prior to the occlusion at 50 mg/kg dose; format: functional
[32] = tested on: Rattus norvegicus; assay: rate pressure product in a rat model of reperfusion after 120 min at 3 mg/kg dose; format: functional
[33] = tested on: Rattus norvegicus; assay: rate pressure product in a rat model of reperfusion after 120 min at 50 mg/kg dose; format: functional
[34] = tested on: Rattus norvegicus; assay: rate pressure product in a rat model of reperfusion after 180 min at 3 mg/kg dose; format: functional
[35] = tested on: Rattus norvegicus; assay: rate pressure product in a rat model of reperfusion after 180 min at 50 mg/kg dose; format: functional
[36] = tested on: Rattus norvegicus; assay: rate pressure product in a rat model of reperfusion after 5 min at 3 mg/kg dose; format: functional
[37] = tested on: Rattus norvegicus; assay: rate pressure product in a rat model of reperfusion after 5 min at 50 mg/kg dose; format: functional
[38] = tested on: Rattus norvegicus; assay: rate pressure product in a rat model of reperfusion after 60 min at 3 mg/kg dose; format: functional
[39] = tested on: Rattus norvegicus; assay: rate pressure product in a rat model of reperfusion after 60 min at 50 mg/kg dose; format: functional
[40] = tested on: Rattus norvegicus; assay: rate pressure product in a rat model of ischemia after 15 min at 3 mg/kg dose; format: functional
[41] = tested on: Rattus norvegicus; assay: rate pressure product in a rat model of ischemia after 15 min at 50 mg/kg dose; format: functional
[42] = tested on: Rattus norvegicus; assay: rate pressure product in a rat model of ischemia immediately prior to the occlusion at 3 mg/kg dose; format: functional
[43] = tested on: Canis familiaris; assay: Cmax value after po dose in dog; conditions: in vivo
[44] = Clearance after intravenous dose in rat; conditions: in vivo, CL
[45] = tested on: Rattus norvegicus; assay: Clearance after intravenous dose in rat; conditions: in vivo
[46] = tested on: Canis familiaris; assay: Mean residence time after po dose in dog; conditions: in vivo
[47] = tested on: Rattus norvegicus; assay: heart rate in a rat model of reperfusion after 120 min at 50 mg/kg dose
[48] = tested on: Rattus norvegicus; assay: heart rate in a rat model of reperfusion after 180 min at 50 mg/kg dose
[49] = Percent oral bioavailability after po dose; format: ADME, organism-based; conditions: eutheria, in vivo
[50] = Cmax value after po dose; format: ADME, organism-based; design: route oral; conditions: in vivo
[51] = Water solubility
[52] = Clearance after iv dose

## O=C(O)C1CCN(C(=O)/C=C/c2ccc(Sc3ccc4c(c3)OCCO4)c(C(F)(F)F)c2)CC1
[1]
  bioavailability: 39%
[2]
  MRT: 6.7 h
[3]
  half-life: 3.9 h
[4]
  Cmax: 2.8 ug m l-1
[5]
  IC50: 150 nM
[6]
  IC50: 30 nM
[7]
  clearance: 2 mL/min/kg

## CC(C)c1ccccc1Sc1ccc(/C=C/C(=O)N2CCC(C(=O)O)CC2)cc1[N+](=O)[O-]
[1]
  bioavailability: 21%
[2]
  MRT: 3.5 h
[3]
  half-life: 1.15 h
[4]
  Cmax: 0.5 ug m l-1
[5]
  IC50: 165 nM
[6]
  IC50: 31 nM
[7]
  clearance: 13.2 mL/min/kg

## CC(C)c1ccccc1Sc1ccc(/C=C/C(=O)N2CCOC(c3nnn[nH]3)C2)cc1[N+](=O)[O-] (configuration not stated)
[5]
  IC50: 2 nM
[6]
  IC50: 20 nM

## CC(=O)N1CCN(C(=O)/C=C/c2ccc(Sc3ccccc3C(C)C)c([N+](=O)[O-])c2)CC1C(=O)O (configuration not stated)
[6]
  IC50: 680 nM

## O=C(O)C1CCCN(C(=O)/C=C/c2ccc(Sc3ccc4c(c3)OCCO4)c(C(F)(F)F)c2)C1 (configuration not stated)
[1]
  F: 29% and 55%
[2]
  MRT: 5 h
[8]
  T1/2: 2.3 h and 5.7 h
[4]
  Cmax: 1.5 ug m l-1
[5]
  IC50: 140 nM
[6]
  IC50: 25 nM
[9]
  HR: 419 beats min-1
[10]
  HR: 382 beats min-1
[11]
  HR: 396 beats min-1
[12]
  HR: 371 beats min-1
[13]
  HR: 376 beats min-1
[14]
  HR: 379 beats min-1
[15]
  HR: 382 beats min-1
[16]
  HR: 391 beats min-1
[17]
  HR: 400 beats min-1
[18]
  HR: 393 beats min-1
[19]
  MAP: 107 mmHg
[20]
  MAP: 105 mmHg
[21]
  MAP: 118 mmHg
[22]
  MAP: 128 mmHg
[23]
  MAP: 85 mmHg
[24]
  MAP: 96 mmHg
[25]
  MAP: 95 mmHg
[26]
  MAP: 80 mmHg
[27]
  MAP: 98 mmHg
[28]
  MAP: 105 mmHg
[29]
  MAP: 99 mmHg
[30]
  MAP: 118 mmHg
[31]
  RPP: 54000 mmHg beats min-1
[32]
  RPP: 31800 mmHg beats min-1
[33]
  RPP: 38100 mmHg beats min-1
[34]
  RPP: 35100 mmHg beats min-1
[35]
  RPP: 32000 mmHg beats min-1
[36]
  RPP: 37500 mmHg beats min-1
[37]
  RPP: 40200 mmHg beats min-1
[38]
  RPP: 38100 mmHg beats min-1
[39]
  RPP: 46700 mmHg beats min-1
[40]
  RPP: 41800 mmHg beats min-1
[41]
  RPP: 42700 mmHg beats min-1
[42]
  RPP: 46400 mmHg beats min-1
[43]
  Cmax: 3700 ng/mL
[44]
  clearance: 4.83 mL/min/kg
[45]
  clearance: 5.67 mL/min/kg
[46]
  MRT: 5.7 h
[47]
  HR: 397 beats min-1
[48]
  HR: 399 beats min-1

## COC(=O)N1CCN(C(=O)/C=C/c2ccc(Sc3ccccc3C(C)C)c([N+](=O)[O-])c2)C(C(=O)O)C1 (configuration not stated)
[6]
  IC50: 130 nM

## CC(C)c1ccccc1Sc1ccc(/C=C/C(=O)N2CCNC(C(=O)N(C)C)C2)cc1[N+](=O)[O-] (configuration not stated)
[6]
  IC50: 75 nM

## COC(=O)C1CNCCN1C(=O)/C=C/c1ccc(Sc2ccccc2C(C)C)c([N+](=O)[O-])c1 (configuration not stated)
[6]
  IC50: 340 nM

## CC(C)c1ccccc1Sc1ccc(/C=C/C(=O)N2CCNCC2)cc1[N+](=O)[O-]
[6]
  IC50: 450 nM

## CC(=O)N1CCN(C(=O)/C=C/c2ccc(Sc3ccccc3C(C)C)c([N+](=O)[O-])c2)CC1 [A-286982]
[49]
  bioavailability: 0%
[50]
  Cmax: 0 ug m l-1
[51]
  Solubility: < 1 µg/mL
[52]
  clearance: 45 mL/min/kg

## CC(C)c1ccccc1Sc1ccc(/C=C/C(=O)N2CCNC(CO)C2)cc1[N+](=O)[O-] (configuration not stated)
[1]
  bioavailability: 0%
[3]
  half-life: 1.9 h
[4]
  Cmax: 0 ug m l-1
[6]
  IC50: 280 nM
[51]
  Solubility: 5 µg/mL (≈ 11.3 µM)
[7]
  clearance: 53.3 mL/min/kg

## CC(C)c1ccccc1Sc1ccc(/C=C/C(=O)N2CCCC(C(=O)O)C2)cc1[N+](=O)[O-] (configuration not stated)
[1]
  bioavailability: 19%
[2]
  MRT: 11.3 h
[3]
  half-life: 0.4 h
[4]
  Cmax: 0.45 ug m l-1
[5]
  IC50: 90 nM
[6]
  IC50: 30 nM
[7]
  clearance: 35 mL/min/kg

## CC(C)c1ccccc1Sc1ccc(/C=C/C(=O)N2CC=CC2C(=O)O)cc1C(F)(F)F (configuration not stated)
[6]
  IC50: 130 nM

## CC(C)c1ccccc1Sc1ccc(/C=C/C(=O)N2CCN(C(=O)c3ccncc3)CC2)cc1[N+](=O)[O-]
[5]
  IC50: 20 nM
[6]
  IC50: 66 nM

## CC(C)c1ccccc1Sc1ccc(/C=C/C(=O)N2CCC3(CC2)OCCO3)cc1[N+](=O)[O-]
[6]
  IC50: 55 nM

## CC(C)c1ccccc1Sc1ccc(/C=C/C(=O)N2CCC(=O)CC2)cc1[N+](=O)[O-]
[5]
  IC50: 240 nM
[6]
  IC50: 60 nM

## CNC(=O)N1CCN(C(=O)/C=C/c2ccc(Sc3ccccc3C(C)C)c([N+](=O)[O-])c2)CC1
[6]
  IC50: 25 nM

## CC(C)c1ccccc1Sc1ccc(/C=C/C(=O)N2CCN(C)CC2)cc1[N+](=O)[O-]
[6]
  IC50: 130 nM

## COC(=O)C1CN(C(=O)/C=C/c2ccc(Sc3ccccc3C(C)C)c([N+](=O)[O-])c2)CCN1C (configuration not stated)
[5]
  IC50: 110 nM
[6]
  IC50: 45 nM

## COC(=O)C1CN(C(=O)/C=C/c2ccc(Sc3ccccc3C(C)C)c([N+](=O)[O-])c2)CCN1 (configuration not stated)
[5]
  IC50: 98 nM
[6]
  IC50: 60 nM

## CC(C)c1ccccc1Sc1ccc(/C=C/C(=O)N2CCC(S(=O)(=O)O)CC2)cc1[N+](=O)[O-]
[6]
  IC50: 90 nM
